Experimental findings from ChEMBL document CHEMBL3817843, “Understanding Oxadiazolothiazinone Biological Properties: Negative Inotropic Activity versus Cytochrome P450-Mediated Metabolism” (J Med Chem, 2016) are described below.

The source made the active and inactive calls. The rule behind the calls is not given here.

A short description of data set [1]: Half life in human liver microsomes assessed as CYP-mediated compound degradation at 1 uM by LC-MS analysis. (Liver microsomes are a subcellular fraction often used to study metabolism.)
For a further data set, the species on record is Rattus norvegicus. Briefly: Displacement of [3H]Isradipine from LTCC DHP site in Sprague-Dawley rat cardiomyocytes at 100 uM after 20 mins by liquid scintillation counting analysis. Type of data set: cell-based. Summed up:
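Rat cardiomyocytes pooled from at least three animals, stored frozen at −80 °C, 0.15−0.2 mg protein/tube. Incubated in 50 mmol/L Tris-HCl with 1.2 mmol/L MgCl2, pH 7.4, at 37 °C for 20 min with 0.1 nM (+)-[3H]isradipine and unlabeled compound (1 nM to 0.1 mM). Nonspecific binding defined with 0.1 mM isradipine. Filtered through PEI-presoaked GF/B filters; scintillation counting; duplicates.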
For orientation: Loss of bound radioactivity is the signal in a displacement assay; it reports binding, not function.

Data set [2] relates to Left cardiac atrium. Description: Potentiation of nifedipine-induced negative inotropic activity in potassium depolarized guinea pig left atrium assessed as reduction in developed tension at 10^-8 M preincubated for 30 mins followed by nifedipine addition. The format is functional. Conditions: Cavia porcellus. The gist of the method: (§1)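 Guinea pig left atria driven at 1 Hz. Pretreated with compound at 0.01 μM, added 30 min before diltiazem, verapamil or nifedipine. Blocker concentration−response curves analysed by probit (Litchfield and Wilcoxon), n = 6−7. Data given as mean ±, Student's t test.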

In data set [3] the test system is Aorta. Description: Inhibition of diltiazem-induced vasorelaxant activity in potassium depolarized guinea pig aorta assessed as relaxation of calcium-induced contraction at 10^-6 M preincubated for 30 mins followed by diltiazem addition. Conditions: Cavia porcellus. Type of data set: functional, tissue-based. The gist of the method: (§2)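 K+-depolarized (80 mM) guinea pig aortic strips contracted with calcium. Compound at 1 μM added 30 min before diltiazem, verapamil or nifedipine. Response expressed as percent change from control. Data given as mean ±, Student's t test.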

The subject of data set [4] is Aorta. Description: Inhibition of nifedipine-induced vasorelaxant activity in potassium depolarized guinea pig aorta assessed as relaxation of calcium-induced contraction at 10^-6 M preincubated for 30 mins followed by nifedipine addition. Type of data set: functional, tissue-based. To be noted: Cavia porcellus. The gist of the method: as §2
The test system of data set [5] is Left cardiac atrium. Description: Negative inotropic activity in potassium depolarized guinea pig left atrium assessed as reduction in developed tension at 10^-8 M preincubated for 30 mins followed by 0.5 uM nifedipine addition. Further details: scale not given: the % may be the effect or the level left. The format is functional, Cavia porcellus.
Data set [6] has as its system Left cardiac atrium. Briefly: Negative inotropic activity in potassium depolarized guinea pig left atrium assessed as EC50 for diltiazem at 10^-8 M preincubated for 30 mins followed by diltiazem addition. The format is functional. To be noted: Cavia porcellus. The gist of the method:
as §1

Data set [7] deals with Aorta. Description: Vasorelaxant activity in potassium depolarized guinea pig aorta assessed as inhibition of calcium-induced contraction at 10^-8 M preincubated for 30 mins followed by 0.5 uM nifedipine addition. Details: scale not given: the % may be the effect or the level left. The format is functional, Cavia porcellus.
Another data set addresses Cytochrome P450 2C19 (Homo sapiens, UniProt P33261). Briefly: Inhibition of CYP2C19 in human liver microsomes using (S)-mephenytoin as substrate after 40 mins by LC-MS analysis.
In another data set the target is Cytochrome P450 2D6 (Homo sapiens, UniProt P10635). Briefly: Inhibition of CYP2D6 in human liver microsomes using dextromethorphan as substrate after 10 mins by LC-MS analysis.
Cytochrome P450 2D6, sequence (P10635 whole entry): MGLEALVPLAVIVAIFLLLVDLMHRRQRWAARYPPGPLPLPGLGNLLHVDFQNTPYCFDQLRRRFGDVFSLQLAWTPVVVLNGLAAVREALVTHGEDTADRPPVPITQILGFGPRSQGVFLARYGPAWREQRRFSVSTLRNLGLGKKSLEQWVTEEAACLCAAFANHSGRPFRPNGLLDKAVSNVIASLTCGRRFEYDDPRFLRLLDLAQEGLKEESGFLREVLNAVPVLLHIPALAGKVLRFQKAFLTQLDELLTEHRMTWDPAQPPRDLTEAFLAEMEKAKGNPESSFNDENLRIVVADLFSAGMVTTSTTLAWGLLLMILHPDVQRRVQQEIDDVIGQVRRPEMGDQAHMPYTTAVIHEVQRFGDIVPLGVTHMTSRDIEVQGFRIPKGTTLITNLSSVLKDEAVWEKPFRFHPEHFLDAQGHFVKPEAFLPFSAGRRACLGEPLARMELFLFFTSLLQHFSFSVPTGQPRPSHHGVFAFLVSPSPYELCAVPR
In data set [8] the test system is Left cardiac atrium. Description: Negative inotropic activity against potassium depolarized guinea pig left atrium assessed as decrease in nifedipine EC50 at 10^-8 M preincubated for 30 mins followed by nifedipine addition relative to control. Type of data set: functional, Cavia porcellus. Summed up:
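Isolated guinea pig left atria, electrically driven at 1 Hz. The pretreatment agent (0.01 μM) was added to the bath 30 min before the L-type calcium channel blocker. Blocker concentration–response curves were then run to obtain the negative inotropic EC50, which was compared with the EC50 for the blocker alone. Data were compared by Student's t test.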

Data set [9] deals with Aorta. Briefly: Inhibition of diltiazem-induced vasorelaxant activity in potassium depolarized guinea pig aorta assessed as relaxation of calcium-induced contraction at 10^-8 M preincubated for 30 mins followed by diltiazem addition. The format is functional, tissue-based. To be noted: Cavia porcellus.

Cytochrome P450 2C19, sequence (P33261 whole entry): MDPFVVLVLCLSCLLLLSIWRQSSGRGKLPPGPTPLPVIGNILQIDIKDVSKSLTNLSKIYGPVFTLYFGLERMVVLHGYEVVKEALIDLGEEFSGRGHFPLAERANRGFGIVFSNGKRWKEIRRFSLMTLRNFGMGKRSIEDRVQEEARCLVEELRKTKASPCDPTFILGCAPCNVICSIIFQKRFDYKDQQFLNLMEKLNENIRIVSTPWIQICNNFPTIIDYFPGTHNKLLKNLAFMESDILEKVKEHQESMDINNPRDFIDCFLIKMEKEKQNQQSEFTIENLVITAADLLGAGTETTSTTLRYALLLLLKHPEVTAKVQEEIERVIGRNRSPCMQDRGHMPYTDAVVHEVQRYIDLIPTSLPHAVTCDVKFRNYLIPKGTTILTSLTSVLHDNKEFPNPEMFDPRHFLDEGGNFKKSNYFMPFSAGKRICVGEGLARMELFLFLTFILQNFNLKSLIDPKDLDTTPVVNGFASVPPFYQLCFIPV

By half-life is commonly meant how long it takes for the measured level to halve. Usually inhibition stands for the percentage by which the read-out fell short of the control. As a reminder, the EC50 is the concentration at which the effect is half-maximal. As usually defined, the IC50 is the concentration that inhibits the measured activity by half. `CCOC1(c2ccc(Br)cc2)SC=C(C)n2c1noc2=O` (configuration not stated): the half-life at 1 µM in [1] was 53 min. For the same compound, in the data set listed under Rattus norvegicus, the inhibition worked out at 40%. Besides, the outcome in the data set on Left cardiac atrium [2] was Active. Also, the inhibition result in the data set on Aorta [3] and in the data set on Aorta [4] was “Active” each time. The Activity is listed as 94% in the data set on Left cardiac atrium [5] and 10% with Aorta [7]. In addition, in the data set with Left cardiac atrium [6], the 50% effective concentration (EC50) is 0.27 µM. In addition, the IC50 at Cytochrome P450 2C19 is 1.8 µM; against Cytochrome P450 2D6, 4.1 µM. For the same compound, in the data set with Left cardiac atrium [8], the “fold change (FC)” value came to 11.8. Further, the inhibition entry with Aorta [9] was “inactive”.
